Results published in BindingDB's records for doi:10.1016/j.bmcl.2013.01.031 (Birla Institute of Technology, 2013).

Biological target: O-acetylserine sulfhydrylase (Mycobacterium tuberculosis (strain ATCC 25618 / H37Rv), UniProt P9WP55)
Assay: Inhibition of Mycobacterium tuberculosis CysK1 using O-acetyl-L-serine as substrate assessed as L-cycteine formation after 5 mins by spectrophotometric analysis
In short: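 Dose–response: serial 1:3 dilutions prepared in 50% DMSO (final DMSO 5%). Final mix was 100 mM MOPS pH 7.0, 2 mM O-acetyl-L-serine, […] CysK1, preincubated 5 min at room temperature. The reaction was started with sodium sulphide (final 1 mM). Aliquots taken at time intervals were assayed for L-cysteine by acid-ninhydrin. Specific activity vs concentration was fitted to a sigmoid for IC50.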

Work on `O=C1Nc2c(c(=O)nc3sc([N+](=O)[O-])cn23)C(c2ccccc2C(F)(F)F)N1` (configuration not stated) yielded an IC50 of 17.7 µM.
Molecule `Cc1ccccc1C1NC(=S)Nc2c1c(=O)nc1sc([N+](=O)[O-])cn21` (configuration not stated) has an IC50 of 17.7 µM.
